Measurements from ChEMBL document CHEMBL4130513, “Jozilebomines A and B, Naphthylisoquinoline Dimers from the Congolese Liana Ancistrocladus ileboensis, with Antiausterity Activities against the PANC-1 Human Pancreatic Cancer Cell Line” (J Nat Prod, 2017).
pIC50: −log10 of the molar value. Activity calls are given as the source filed them. The calls are words filed in the database; no cut-off is given here.

Experiments:
Trypanosoma cruzi = experiment: Antitrypanosomal activity against Trypanosoma cruzi trypomastigote forms infected in rat L6 cells after 96 hrs by CPRG/Nonidet substrate based photometric method; format: functional, organism-based
Leishmania donovani = experiment: Antileishmanial activity against Leishmania donovani amastigote forms after 72 hrs by alamar blue staining based fluorescence assay; format: functional, organism-based
PANC-1 [1] = experiment: Cytotoxicity against human PANC1 cells in DMEM measured after 24 hrs by WST8 assay; format: cell-based; details: panc-1, 24 h
Summary of the method: (§1)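 PANC-1 cells seeded at 1.5 × 10^4/well, attached 24 h in DMEM at 37 °C, 5% CO2. After two PBS washes, exposed to serially diluted samples in nutrient-rich DMEM or nutrient-deprived medium (pH 7.4) for 24 h. Then WST-8 (10% in DMEM) for 3 h, A450 read. Viability is relative to control and blank wells. PC50 is the concentration killing 50% of cells preferentially in NDM.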

HeLa = experiment: Cytotoxicity against human HeLa cells assessed as reduction in cell viability after 72 hrs by CCK8 assay; format: functional, cell-based
Summary of the method: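 HeLa cells (DMEM, 10% FBS) plated at 2 × 10^3/well and attached 24 h at 37 °C, 5% CO2. After a PBS wash, serially diluted samples in DMEM were added for 72 h, with paclitaxel as positive control. Cells were washed, given 10% WST-8 (CCK-8) in DMEM for 3 h, and A450 was read. Viability was taken from three-well means, corrected against blank and control.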

[2] = Selectivity index, ratio of IC50 for rat L6 cells to IC50 for Plasmodium falciparum NF54; format: toxicity
[3] = test system: Trypanosoma brucei rhodesiense; experiment: Antitrypanosomal activity against Trypanosoma brucei rhodesiense bloodstream forms after 72 hrs by alamar blue staining based fluorescence assay; format: functional, organism-based
Plasmodium falciparum = experiment: Antiplasmodial activity against Plasmodium falciparum NF54 assessed as reduction in [3H]hypoxanthine incorporation pretreated for 48 hrs followed by [3H]hypoxanthine addition measured after 24 hrs by liquid scintillation counting method; format: functional, organism-based
L6 = experiment: Cytotoxicity against rat L6 cells after 72 hrs by alamar blue staining based fluorescence assay; format: cell-based
PANC-1 [4] = experiment: Antiausteritic activity against human PANC1 cells in nutrient-deprived medium measured after 24 hrs by WST8 assay; format: functional; summary of the method: as §1
PANC-1 [5] = experiment: Induction of morphological changes in human PANC1 cells assessed as cell membrane rupture at 5 uM after 24 hrs by ethidium bromide/acridine orange staining based microscopic analysis; format: functional
Summary of the method: (§2)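 PANC-1 cells seeded at 1 × 10^6 per well and attached 24 h. After two PBS washes, treated in NDM with vehicle or 5 μM compound for 24 h. EB/AO dye mix (100 μg mL−1 each in PBS) added for 5 min. Imaged by phase contrast and red/green fluorescence at 20× objective.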

PANC-1 [6] = experiment: Induction of morphological changes in human PANC1 cells assessed as disintegration of cell organelles at 5 uM after 24 hrs by ethidium bromide/acridine orange staining based microscopic analysis; format: functional; summary of the method: as §2
PANC-1 [7] = experiment: Inhibition of colony formation in human PANC1 cells pretreated for 24 hrs followed by compound washout measured after 10 days by crystal violet staining based assay; format: functional, cell-based
Summary of the method: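 PANC-1 cells plated at 500/well in DMEM and attached 24 h at 37 °C, 5% CO2. Exposed 24 h to compound (1.25 and 2.5 μM) in DMEM or to DMEM alone. Washed with PBS, then grown 10 d in fresh DMEM. Fixed with 4% formaldehyde and stained with crystal violet for 10 min. Colony area quantified; three independent experiments.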

pIC50 (Plasmodium falciparum) | Compound | Ratio IC50 [2] | PC50 (PANC-1 [4]) | Activity (PANC-1 [5]) | Activity (HeLa) | Activity (PANC-1 [6]) | inhibition (PANC-1 [7]) | Activity (PANC-1 [4]) | further results
7.37 | COc1cc(C)c(-c2ccc3c(c2O)[C@@H](C)N[C@H](C)C3)c2ccc(-c3c(C)c(-c4ccc5c(c4O)[C@@H](C)N[C@H](C)C5)c4cccc(OC)c4c3O)c(O)c12 (atropisomer, axis not shown) [listing 1 of 2 here] | 160 | 2.24 µM | – | – | – | – | – | pIC50 (Trypanosoma cruzi; l6): 4.62; pIC50 (Leishmania donovani; Leishmania donovani, 72 h): 4.05; Activity (PANC-1 [1]): Non-Toxic; pIC50 (HeLa; Homo sapiens, HeLa, 72 h): 5.97; pIC50 ([3]; Trypanosoma brucei, 72 h): 6.14; pIC50 (L6; Rattus norvegicus, L6, 72 h): 5.16
– | COc1cc(C)c(-c2ccc3c(c2O)[C@@H](C)N[C@H](C)C3)c2ccc(-c3c(C)c(-c4ccc5c(c4O)[C@@H](C)N[C@H](C)C5)c4cccc(OC)c4c3O)c(O)c12 (atropisomer, axis not shown) [listing 2 of 2 here] | – | – | Active | Dose-dependent effect | Active | Dose-dependent effect | Dose-dependent effect | –
6.99 | COc1cc(C)c(-c2ccc3c(c2O)[C@@H](C)N[C@H](C)C3)c2ccc(-c3c(C)c(-c4ccc5c(c4O)[C@@H](C)N[C@H](C)C5)c4cccc(OC)c4c3O)c(O)c12 (single isomer, unassigned; atropisomer 2) [listing 1 of 2 here] | 52.3 | 0.87 µM | – | – | – | – | – | pIC50 (Trypanosoma cruzi; Trypanosoma cruzi, L6, 96 h): 4.66; pIC50 (Leishmania donovani): 4.25; pIC50 (HeLa; hela): 6.17; pIC50 [3]: 5.99; pIC50 (L6; l6): 5.27
– | COc1cc(C)c(-c2ccc3c(c2O)[C@@H](C)N[C@H](C)C3)c2ccc(-c3c(C)c(-c4ccc5c(c4O)[C@@H](C)N[C@H](C)C5)c4cccc(OC)c4c3O)c(O)c12 (single isomer, unassigned; atropisomer 2) [listing 2 of 2 here] | – | – | Active | Dose-dependent effect | Active | Dose-dependent effect | Dose-dependent effect | –
– | COc1cc(C[C@H]2C(=O)OC[C@@H]2Cc2ccc(OC)c(OC)c2)ccc1O [ARCTIGENIN] | – | 0.83 µM | – | – | – | – | – | –
